Source: PubChem
Rows were chosen to be rich in hits. Some 2.1% of all compounds tested hit in one or more screens of this group.
Mot1-301 SUMO: SUMOylation pathway inhibition by Mot1-301 growth rescue; S. cerevisiae Mot1-301 growth rescue, ATP luminescence, 38.5C; percent above DMSO median, 100 means doubled; growth rescue, % at 18.8 µM; 320,000 compounds, 1% hits; AID 2716;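 active means every valid replicate shows activation above 250% relative to neutral control wells; inactive means the rest, any valid replicate at or below 250%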;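 further: OY570 slx delta 5 strain wells were the positive control but not used for scaling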
APOBEC3G inh: inhibitors of human APOBEC3G DNA deaminase; recombinant A3G, ssDNA deamination FAM/TAMRA fluorescence; inhibition, % at 20 µM; 330,000 compounds, 0.28% hits; AID 493012;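 active means inhibition of at least 40% at 20 µM, with no more than 30% in the related APOBEC3A deaminase screen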;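 further: plate controls were DMSO wells with A3G for no effect and wells lacking A3G enzyme for full effect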
Target sequence (Q9HC16 whole entry, looked up): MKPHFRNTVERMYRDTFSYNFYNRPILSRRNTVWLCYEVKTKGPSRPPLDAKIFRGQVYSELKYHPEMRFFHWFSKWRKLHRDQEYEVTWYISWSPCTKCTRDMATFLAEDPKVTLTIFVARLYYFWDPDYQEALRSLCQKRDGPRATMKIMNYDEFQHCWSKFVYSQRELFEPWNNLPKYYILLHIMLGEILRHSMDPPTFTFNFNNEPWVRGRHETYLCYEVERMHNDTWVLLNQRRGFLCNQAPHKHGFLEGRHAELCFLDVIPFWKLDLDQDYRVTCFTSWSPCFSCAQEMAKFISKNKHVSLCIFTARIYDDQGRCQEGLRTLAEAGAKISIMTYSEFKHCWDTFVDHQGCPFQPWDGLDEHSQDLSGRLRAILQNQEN
ASAP1 inh: ASAP1 ArfGAP inhibition | Q9ULH1 | ASAP1-stimulated ARF1 GTP hydrolysis, GDP FP detection | inhibition, % at 16.5 µM | AID 624377 | 360,000 compounds, 0.19% hits; in the data active means inhibition above about 25%;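 further: 0% = vehicle with enzyme and substrate and 100% = no enzyme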
C2C12 statin: protects C2C12 myotubes from simvastatin toxicity. ATP luminescence, 48 h; scaled: DMSO 0, geranylgeraniol control 100. rescue of ATP level, % at 7.49 µM. 330,000 compounds, 0.78% hits. AID 602340;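 active means mean ATP rescue above about 67%, or every replicate alone reaching that limit, limit read from the data, passing the limit was not always enough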;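 further: myotubes were challenged with 10 µM simvastatin during compound exposure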
A3A deaminase: inhibitors of human APOBEC3A DNA deaminase; recombinant A3A, FAM/TAMRA ssDNA deamination fluorescence; inhibition, % at 20 µM; 330,000 compounds, 0.41% hits;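 active means at least 40% inhibition at 20 µM here, with at most 30% in a related deaminase screen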;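 further: plate controls were A3A with DMSO for no effect and wells lacking A3A enzyme for full effect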
Target sequence (P31941 whole entry, looked up): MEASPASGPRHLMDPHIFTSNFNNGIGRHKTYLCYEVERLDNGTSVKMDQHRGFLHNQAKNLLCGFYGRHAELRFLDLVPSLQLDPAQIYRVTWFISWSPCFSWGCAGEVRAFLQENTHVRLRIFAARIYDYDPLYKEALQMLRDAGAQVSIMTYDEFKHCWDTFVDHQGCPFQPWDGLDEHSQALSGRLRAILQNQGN
ARFGAP1 inh: rat ARFGAP1 inhibition. Q62848. Arfgap1-stimulated ARF1 GTP hydrolysis, GDP FP detection. inhibition, % at 16.5 µM. 360,000 compounds, 0.26% hits. AID 651572;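 active means inhibition above a per-plate limit, mean inhibition of low control wells plus 3 SD, cut at about 25% in these data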;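 further: 0% = DMSO wells with enzyme and 100% = wells lacking Arfgap1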
Target sequence (Q62848 1-136 limits assumed): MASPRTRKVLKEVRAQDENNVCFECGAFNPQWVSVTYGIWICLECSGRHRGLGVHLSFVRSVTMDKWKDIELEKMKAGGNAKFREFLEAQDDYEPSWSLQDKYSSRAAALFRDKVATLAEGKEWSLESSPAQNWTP
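System: truncated rat Arfgap1 GAP domain / Medium: HEPES-based buffer, pH 7.5 / Also added: N-terminally truncated human ARF1-GTP substrate / Incubation: enzyme reaction 120 min at 25 °C after 20 min preincubation / Measured by: FP of antibody-bound GDP Alexa 633 tracer, ex 620/em 688 nm / Replicates: singlicate, each compound tested once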
APOBEC3A confirm: confirmation of human APOBEC3A DNA deaminase inhibitors | shares compounds with A3A deaminase | recombinant A3A, ssDNA deaminase UDG fluorescence assay | inhibition, % at 20 µM | 1,400 compounds, 63% hits | AID 493151;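 active means inhibition reaching a set limit, 80% of the first screen's cutoff, at 20 µM in any replicate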;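 further: plate controls were DMSO wells with A3A for no effect and wells lacking A3A enzyme for full effect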
UDG A3A counter: counter-screen for APOBEC3A inhibitors: UDG. shares compounds with A3A deaminase. UDG counterscreen, FAM/TAMRA uracil oligo fluorescence. inhibition, % at 20 µM. 1,000 tested, under 10 active; call rule not given here
Starred values were filed as active, the others as inactive; x = no result given.

SMILES	Mot1-301 SUMO	APOBEC3G inh	ASAP1 inh	C2C12 statin	A3A deaminase	ARFGAP1 inh	APOBEC3A confirm	UDG A3A counter
CC(C)(C)NC(=O)CSc1nc2ccc(NC(=O)CSc3nnc(N)s3)cc2s1	12.1	-2.6	4.5	x	47.7*	9.7	68.8*	3.9
CN(c1ccc(C(=O)Nc2cccnc2)cc1)S(=O)(=O)c1ccccc1	8.2	1.5	0.7	-11.9	52.4*	-7.1	28.0	x
COc1ccc(NC(=O)C(=O)N2N=C3CCCCC3C2(O)C(F)(F)F)cc1 (centres undefined)	-8.9	10.0	1.4	x	55.4*	1.6	54.4*	-1.0
O=C(O)Cc1sc(-c2ccccc2)nc1-c1ccccc1	280.1	-6.4	-7.4	-1.2	-4.6	-1.4	x	x
C#CCSc1nc(Cc2ccc(Cl)cc2)nc2ccccc12	4.6	-2.4	3.9	2.0	47.8*	12.9	-4.6	-1.9
O=C(CN1C(=O)S/C(=C\c2ccc(-c3cc(C(=O)O)ccc3Cl)o2)C1=O)Nc1ccc2c(c1)OCO2	-1.2	-3.4	14.5	1.7	49.7*	-0.9	3.1	4.0
COc1ccc(-c2csc(N(CCCN(C)C)C(=O)c3ccccc3F)n2)cc1	-8.8	-8.8	1.8	-52.9	47.8*	0.0	-6.5	-1.0
Cc1noc(C)c1NC(=O)Nc1ccc2c(c1)CC(=O)N([C@H](C)CO)C[C@H](C)[C@H](CN(C)S(=O)(=O)c1ccc(Cl)cc1)O2	x	x	x	-17.9	x	x	x	x
COCC(=O)Nc1ccc2c(c1)C(=O)N(C)[C@H]1CC[C@@H](CC(=O)NCc3ccccc3)O[C@@H]1CO2	x	x	x	-8.7	x	x	x	x
C[C@@H]1CN([C@@H](C)CO)C(=O)c2cc(NC(=O)Cn3cnnn3)ccc2O[C@H]1CN(C)C(=O)NC1CCCCC1	x	x	x	18.8	x	x	x	x
O=C(NCc1ccc2c(c1)OCO2)c1cc2ncc(Br)cn2n1	638.5	10.4	13.2	19.3	92.7*	7.5	82.7*	-1.1
CC1CCN(Cc2c(O)ccc3c2O/C(=C\c2ccco2)C3=O)CC1	-2.1	4.1	x	x	96.9*	x	36.2*	-4.7
N=C1/C(=C/c2ccc(Br)o2)C(=O)N=C2SC(CC(=O)N3CCCC3)=NN12	-3.5	17.9	-5.3	0.9	43.4*	9.2	45.0*	x
COc1ccc(C(=O)N2CCc3cc(OC)c(OC)cc3C2c2ccc(OC)c(OC)c2)cc1OC (centres undefined)	-19.2	-9.0	2.0	-7.3	58.6*	6.4	5.5	6.1
CCOC(=O)c1sc2nc(SCC(=O)NCc3ccco3)n(Cc3ccccc3)c(=O)c2c1C	-3.4	-7.6	6.3	x	-5.7	0.5	x	x
O=C1N=C(N2CCCC2C(=O)O)S/C1=C\c1ccco1 (centres undefined)	3.0	10.9	-4.3	x	43.7*	0.5	19.2*	2.7
Cc1cc(C)cc(NC(=O)c2ccc(NC(=O)c3ccco3)cc2)c1	12.2	-5.0	-0.4	4.6	-3.0	9.6	x	x
Cc1ccc2c(c1C)NC(=O)C2(O)CC(=O)c1ccc2c(c1)OCO2 (centres undefined)	-4.9	-4.4	-3.9	14.5	1.1	-8.5	x	x
CC(C)[N+](C)(C)CC#CC(O)(c1ccccc1)c1ccccc1	17.1	26.3	7.9	x	65.2*	3.6	73.0*	-3.1
CCC1CCCCN1C(=O)COc1ccccc1NC(C)=O (centres undefined)	-6.1	11.1	-7.0	3.8	40.8*	3.4	2.7	x
CCOC(=O)Cn1cc(C(=O)OC)c2ccccc21	-24.0	-1.1	2.6	4.9	0.0	-5.2	x	x
Cc1nnc(NC(=O)CSc2nc3ccccc3[nH]2)s1	54.0	-6.4	-18.1	x	2.9	9.8	x	x
CCCNC(=O)C[C@@H]1CC[C@@H]2[C@H](COC[C@H](O)CN2C(=O)C2CCOCC2)O1	x	x	x	-21.5	x	x	x	x
CC(C)(C)N(Cc1ccccc1)C(=O)CN1C(=O)c2ccccc2S1(=O)=O	71.7	1.2	-12.5	5.6	45.1*	-8.8	37.6*	2.4
O=C(N[C@H]1CC[C@H](CC(=O)N2CCCCC2)O[C@H]1CO)c1cccc(F)c1	x	x	x	-3.3	x	x	x	x
SMILES	Mot1-301 SUMO	APOBEC3G inh	ASAP1 inh	C2C12 statin	A3A deaminase	ARFGAP1 inh	APOBEC3A confirm	UDG A3A counter
C=CCn1c(SCc2nc3ccccc3nc2C)nnc1-c1ccoc1C	-5.6	-5.4	-1.8	-18.5	44.6*	9.8	-1.0	3.0
COC(=O)CCC(=O)OC1(C)C(=O)C2=COC(c3ccc(OC)cc3)=CC2=C(Br)C1=O (centres undefined)	-5.0	11.6	x	x	45.7*	x	28.9	x
C/C=C/c1cnc2c(c1)C(=O)N([C@@H](C)CO)C[C@@H](C)[C@@H](CN(C)S(=O)(=O)c1cn(C)cn1)O2	x	x	x	-4.1	x	x	x	x
O=C(COc1ccccc1Cl)NCCc1ccc2c(c1)OCCO2	20.2	-6.1	-1.8	x	-1.4	-0.2	x	x
Cn1c(CNC(=O)c2ccco2)nnc1SCC(=O)N1c2ccccc2Sc2ccccc21	-17.4	18.2	-5.3	93.5*	62.9*	-5.3	58.5*	-3.1
CNC(=O)/C(C#N)=C\c1ccc(CNS(=O)(=O)c2ccc(Cl)cc2)o1	-22.5	11.3	5.6	x	71.0*	-4.5	77.2*	-2.7
CN(C)CCCNC(=O)C[C@@H]1CC[C@H](NC(=O)Cc2cccnc2)[C@H](CO)O1	x	x	x	0.2	x	x	x	x
Cc1cc(C)n2nc[n+](C)c2n1	-10.7	22.2	-2.0	13.5	52.5*	-12.6	39.5*	-2.1
C[N+]1(CC#CC(O)(c2ccccc2)c2ccccc2)CCCC1	-2.7	31.0	3.6	x	47.5	-1.2	x	x
CC(=O)Nc1ccc2c(COC(=O)CC3Sc4ccccc4NC3=O)cc(=O)oc2c1 (centres undefined)	-1.0	16.2	12.9	x	50.0*	2.6	50.9*	4.8
Cc1nn(Cc2ccc(F)cc2)c(C)c1NC(=O)c1cc2ncc(Br)cn2n1	-16.5	4.3	2.3	4.2	40.7*	-2.0	26.4	x
COc1ccccc1-n1nnnc1SCC(=O)Nc1ccccc1	-13.1	-1.4	-5.4	2.4	1.3	11.1	x	x
COc1cccc(CNC(=O)C[C@H]2C=C[C@H](NC(=O)C3CCOCC3)[C@H](CO)O2)c1	x	x	x	-3.2	x	x	x	x
CC(C)NC(=O)N1C[C@H]2[C@@H](c3ccccc31)[C@@H](CO)N2C(=O)c1ccncc1	x	x	x	11.1	x	x	x	x
C[C@H](O)C#Cc1ccc2c(c1)O[C@@H](CN(C)CC1CC1)[C@@H](C)CN([C@@H](C)CO)S2(=O)=O	x	x	x	3.8	x	x	x	x
